Reference: ChEMBL document CHEMBL1629527, “In vitro antifungal activities of bis(alkylpyridinium)alkane compounds against pathogenic yeasts and molds” (Antimicrob Agents Chemother, 2010)

Experiments:
Rhizopus arrhizus [1] = experiment: Antifungal activity against Rhizopus oryzae 05-203111 after 48 to 72 hrs; type: functional
Procedure, shortened: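 After the broth microdilution MIC read, suspension from every well without visible growth was plated onto Sabouraud dextrose agar and incubated at 35°C, up to 7 days for molds. MFC was taken as the lowest drug concentration with no colonies.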

Cryptococcus neoformans [2] = experiment: Antifungal activity against Cryptococcus neoformans 05-202523 after 48 to 72 hrs; type: functional
Procedure, shortened: (§1)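 MFC: after the MIC read, 30-μl aliquots from each well without visible growth were plated onto Sabouraud dextrose agar and incubated at 35°C. Reading was at 48–72 h for yeasts and up to 7 days for molds. MFC was the lowest concentration with no colonies.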

Aspergillus terreus [3] = experiment: Antifungal activity against Aspergillus terreus 05-202844 after 48 to 72 hrs; type: functional; procedure, shortened: as §1
Exophiala spinifera = experiment: Antifungal activity against Exophiala spinifera 03-200803 after 24 to 72 hrs by broth microdilution method; type: functional
Procedure, shortened: (§2)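 Mold isolates subcultured on potato dextrose agar, then tested by CLSI M38-A2 broth microdilution in RPMI 1640 (L-glutamine, no bicarbonate) buffered to pH 7.0 with 0.165 M MOPS. Compounds were dissolved in water and tested at a final 0.175–87.5 μM. Plates were incubated at 35°C. MIC was read visually as the lowest concentration giving 100% inhibition versus the growth control. Each isolate was run in duplicate in two independent experiments.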

Fusarium solani = experiment: Antifungal activity against Fusarium solani 04-203102 after 24 to 72 hrs by broth microdilution method; type: functional; procedure, shortened: as §2
[4] = Antifungal activity against Paecilomyces lilacinus 05-200601 after 24 to 72 hrs by broth microdilution method; type: functional; settings: Purpureocillium lilacinum; procedure, shortened: as §2
Rhizopus arrhizus [5] = experiment: Antifungal activity against Rhizopus oryzae 05-203111 after 24 to 72 hrs by broth microdilution method; type: functional; procedure, shortened: as §2
Candida albicans [6] = experiment: Antifungal activity against Candida albicans ATCC 90028 after 48 to 72 hrs; type: functional; procedure, shortened: as §1
Pichia kudriavzevii [7] = experiment: Antifungal activity against Candida krusei […] after 48 to 72 hrs; type: functional; procedure, shortened: as §1
Pichia kudriavzevii [8] = experiment: Antifungal activity against Candida krusei 04-202328 after 48 to 72 hrs; type: functional
Procedure, shortened: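 CLSI M27-A3 broth microdilution for yeasts in RPMI 1640 with L-glutamine and no bicarbonate, buffered with 0.165 M MOPS to pH 7.0. Compounds were dissolved in water and tested at 0.175–87.5 μM final, 35°C. MIC was read visually at 24–72 h as 100% inhibition versus growth control. For MFC, 30 μl from clear wells went onto SDA at 35°C for 48–72 h, reading the lowest concentration without colonies. Duplicates, two independent runs.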

Candida parapsilosis [9] = experiment: Antifungal activity against Candida parapsilosis ATCC 22019 after 48 to 72 hrs; type: functional; settings: Lodderomyces parapsilosis; procedure, shortened: as §1
Aspergillus fumigatus [10] = experiment: Antifungal activity against Aspergillus fumigatus 05-203114 after 24 to 72 hrs by broth microdilution method; type: functional
Procedure, shortened: (§3)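 Broth microdilution MIC per CLSI M27-A3 (yeasts) or M38-A2 (molds). RPMI 1640 with L-glutamine, without bicarbonate, buffered to pH 7.0 with 0.165 M MOPS. Final test range for the compounds was 0.175–87.5 μM. Incubation at 35°C with visual reading at 24–72 h. MIC was the lowest concentration giving 100% inhibition versus the growth control (azoles 50% or 100%, by organism). Each isolate was run in duplicate in two independent experiments.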

Aspergillus flavus [11] = experiment: Antifungal activity against Aspergillus flavus ATCC 204304 after 24 to 72 hrs by broth microdilution method; type: functional; procedure, shortened: as §3
Aspergillus flavus [12] = experiment: Antifungal activity against Aspergillus flavus 05-203758 after 24 to 72 hrs by broth microdilution method; type: functional; procedure, shortened: as §3
Aspergillus terreus [13] = experiment: Antifungal activity against Aspergillus terreus 05-202844 after 24 to 72 hrs by broth microdilution method; type: functional; procedure, shortened: as §3
Lomentospora prolificans = experiment: Antifungal activity against Scedosporium prolificans 05-203060 after 24 to 72 hrs by broth microdilution method; type: functional; procedure, shortened: as §2
Scedosporium apiospermum = experiment: Antifungal activity against Scedosporium apiospermum 05-203100 after 24 to 72 hrs by broth microdilution method; type: functional; procedure, shortened: as §2
[14] = system: Cunninghamella bertholletiae; experiment: Antifungal activity against Cunninghamella bertholletiae 99-12187 after 24 to 72 hrs by broth microdilution method; type: functional; procedure, shortened: as §3
Lichtheimia corymbifera = experiment: Antifungal activity against Absidia corymbifera 04-200170 after 24 to 72 hrs by broth microdilution method; type: functional; procedure, shortened: as §3
Aspergillus fumigatus [15] = experiment: Antifungal activity against Aspergillus fumigatus ATCC 204305 after 24 to 72 hrs by broth microdilution method; type: functional; procedure, shortened: as §3
[16] = system: Cryptococcus gattii species complex; experiment: Antifungal activity against Cryptococcus gattii 05-200122 after 24 to 72 hrs by broth microdilution method; type: functional, Cryptococcus bacillisporus; procedure, shortened: as §3
Cryptococcus neoformans [17] = experiment: Antifungal activity against Cryptococcus neoformans 05-202523 after 24 to 72 hrs by broth microdilution method; type: functional; procedure, shortened: as §3
Cryptococcus neoformans [18] = experiment: Antifungal activity against Cryptococcus neoformans ATCC 90112 after 24 to 72 hrs by broth microdilution method; type: functional; procedure, shortened: as §3
Candida tropicalis = experiment: Antifungal activity against Candida tropicalis 04-202361 after 24 to 72 hrs by broth microdilution method; type: functional; procedure, shortened: as §3
Nakaseomyces glabratus [19] = experiment: Antifungal activity against Candida glabrata 04-202345 after 24 to 72 hrs by broth microdilution method; type: functional; procedure, shortened: as §3
Candida parapsilosis [20] = experiment: Antifungal activity against Candida parapsilosis 04-202398 after 24 to 72 hrs by broth microdilution method; type: functional; settings: Lodderomyces parapsilosis; procedure, shortened: as §3
Pichia kudriavzevii [21] = experiment: Antifungal activity against Candida krusei ATCC 9258 after 24 to 72 hrs by broth microdilution method; type: functional; procedure, shortened: as §3
Pichia kudriavzevii [22] = experiment: Antifungal activity against Candida krusei 04-202328 after 24 to 72 hrs by broth microdilution method; type: functional; procedure, shortened: as §3
Candida parapsilosis [23] = experiment: Antifungal activity against Candida parapsilosis ATCC 22019 after 24 to 72 hrs by broth microdilution method; type: functional; settings: Lodderomyces parapsilosis; procedure, shortened: as §3
Pichia kudriavzevii [24] = experiment: Antifungal activity against Candida krusei ATCC 6258 after 24 to 72 hrs by broth microdilution method; type: functional; procedure, shortened: as §3
Candida albicans [25] = experiment: Antifungal activity against Candida albicans ATCC 10231 after 24 to 72 hrs by broth microdilution method; type: functional; procedure, shortened: as §3
Candida albicans [26] = experiment: Antifungal activity against Candida albicans ATCC 90028 after 24 to 72 hrs by broth microdilution method; type: functional; procedure, shortened: as §3
Nakaseomyces glabratus [27] = experiment: Antifungal activity against Candida glabrata 04-202345 after 48 to 72 hrs; type: functional; procedure, shortened: as §1
[28] = Antifungal activity against Exophiala jeanselmei 03-200268 after 24 to 72 hrs by broth microdilution method; type: functional; procedure, shortened: as §3

MIC (Exophiala spinifera): 1.48 µg/mL
MIC (Fusarium solani): 47.3 µg/mL
MIC [4]: > 47.3 µg/mL
MIC (Rhizopus arrhizus [5]): 5.9 µg/mL
MIC (Aspergillus fumigatus [10]): > 47.3 µg/mL
MIC (Aspergillus flavus [11]): > 47.3 µg/mL
MIC (Aspergillus flavus [12]): > 47.3 µg/mL
MIC (Aspergillus terreus [13]): 2.96 µg/mL
MIC (Lomentospora prolificans): 2.96 µg/mL
MIC (Scedosporium apiospermum): 11.8 µg/mL
MIC [14]: > 47.3 µg/mL
MIC (Lichtheimia corymbifera): > 47.3 µg/mL
MIC (Aspergillus fumigatus [15]): > 47.3 µg/mL
MIC [16]: 1.48 µg/mL
MIC (Cryptococcus neoformans [17]): 11.8 µg/mL
MIC (Cryptococcus neoformans [18]): 2.96 µg/mL
MIC (Candida tropicalis): 2.96 µg/mL
MIC (Nakaseomyces glabratus [19]): 1.48 µg/mL
MIC (Candida parapsilosis [20]): > 47.3 µg/mL
MIC (Pichia kudriavzevii [21]): 11.8 µg/mL
MIC (Pichia kudriavzevii [22]): 23.7 µg/mL
MIC (Candida parapsilosis [23]): 1.48 µg/mL
MIC (Pichia kudriavzevii [24]): 23.7 µg/mL
MIC (Candida albicans [25]): 2.96 µg/mL
MIC (Candida albicans [26]): 2.96 µg/mL
MIC [28]: 2.96 µg/mL
Structure (SMILES): CC(C)CCc1cc[n+](CCCCCCCCCCCC[n+]2ccc(CCC(C)C)cc2)cc1.[Cl-].[Cl-]
MFC (Rhizopus arrhizus [1]): 23.7 µg/mL
MFC (Cryptococcus neoformans [2]): 47.3 µg/mL
MFC (Aspergillus terreus [3]): 5.9 µg/mL
MFC (Candida albicans [6]): 5.9 µg/mL
MFC (Pichia kudriavzevii [7]): 23.7 µg/mL
MFC (Pichia kudriavzevii [8]): 47.3 µg/mL
MFC (Candida parapsilosis [9]): 2.96 µg/mL
MFC (Nakaseomyces glabratus [27]): 5.9 µg/mL
